According to PubChem BioAssay AID623916 (The Scripps Research Institute Molecular Screening Center, 2012):
Calls of active or inactive are those of the source.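 How the source made its calls: active means recipient E. coli survival below 80% of the solvent-only control; inactive means survival at 80% of control or higher.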

Test system: E. coli V66 viability, colony formation, 1.5 h
Assay: recipient strain killing during Hfr crosses – colony formation, single concentration, Hfr recombination, cytotoxicity control for AddAB inhibitor project, late-stage follow-up (AID 623916)
Conditions: at 100 µM
Procedure, shortened: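 System: E. coli strain V66 recipients; Buffer or medium: LB broth during compound pre-growth; Compound dosing: single nominal 100 µM compound, present during pre-growth and mating; Times: 1 h compound pre-growth plus 30 min mating, 1.5 h total; Measured by: colony formation on non-selective plates.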

Structure (SMILES)	outcome
N#Cc1c(NC(=O)c2ccco2)sc2c1CCC2	inactive
CCn1cc(C(=O)O)c(=O)c2cnc(N3CCN(C(=S)NC(=O)c4cccc(C)c4)CC3)nc21	inactive
N#Cc1c(NC(=O)c2ccc([N+](=O)[O-])o2)sc2c1CCCC2	inactive
CCn1cc(C(=O)O)c(=O)c2cnc(N3CCN(C(=S)Nc4cccc(C(F)(F)F)c4)CC3)nc21	inactive
O=C(Nc1ncccn1)c1ccc([N+](=O)[O-])o1	inactive
Cc1ccc(C(=O)Nc2sc3c(c2C#N)CCC3)o1	inactive
C=CCn1c(Sc2ncc([N+](=O)[O-])s2)n[nH]c1=O	inactive
Cc1sc(NC(=O)c2ccc(Br)o2)c(C#N)c1C	inactive
CCn1cc(C(=O)O)c(=O)c2cnc(N3CCN(C(=S)Nc4ccc(Cl)cc4)CC3)nc21	inactive
Cc1ccc2nc(/C(C#N)=C\c3ccc([N+](=O)[O-])o3)[nH]c2c1	inactive
CC(=O)Nc1ccc2nc(NC(=O)c3ccc([N+](=O)[O-])o3)sc2c1	inactive
CCn1cc(C(=O)O)c(=O)c2cnc(N3CCN(C(=S)Nc4ccccc4F)CC3)nc21	inactive
CCn1cc(C(=O)O)c(=O)c2cnc(N3CCN(C(=S)Nc4ccccc4OC)CC3)nc21	inactive
CCn1cc(C(=O)O)c(=O)c2cnc(N3CCN(C(=S)Nc4ccccc4C(F)(F)F)CC3)nc21	inactive
CCn1cc(C(=O)O)c(=O)c2cnc(N3CCN(C(=S)NCc4ccccc4)CC3)nc21	inactive
CCn1cc(C(=O)O)c(=O)c2cnc(N3CCN(C(=S)NC(=O)c4ccccc4Cl)CC3)nc21	inactive
N#Cc1c(NC(=O)c2ccc(-c3ccccc3[N+](=O)[O-])o2)sc2c1CCCC2	inactive
CC1(C)Cc2c(sc(NC(=O)c3ccco3)c2C#N)CO1	inactive
CCn1cc(C(=O)O)c(=O)c2cnc(N3CCN(C(=S)Nc4ccc5c(c4)OCCO5)CC3)nc21	inactive
O=C(OCC(=O)c1cccs1)c1ccc([N+](=O)[O-])o1	inactive
CCn1cc(C(=O)O)c(=O)c2cnc(N3CCNCC3)nc21	inactive
CCn1cc(C(=O)O)c(=O)c2cnc(N3CCN(C(=S)Nc4ccc(F)cc4)CC3)nc21	inactive
CCn1cc(C(=O)O)c(=O)c2cnc(N3CCN(C(=S)NC(=O)c4ccco4)CC3)nc21	inactive
N#Cc1c(NC(=O)c2ccccc2)sc2c1CCC2	inactive
CC1CCc2c(sc(NC(=O)c3ccc([N+](=O)[O-])o3)c2C#N)C1 (centres undefined)	inactive

Structure (SMILES)	outcome
CC1CCc2c(sc(NC(=O)c3ccc([N+](=O)[O-])o3)c2N)C1 (centres undefined)	inactive
CCn1cc(C(=O)O)c(=O)c2cnc(N3CCN(C(=S)NC(C)c4ccccc4)CC3)nc21 (centres undefined)	inactive
CCn1cc(C(=O)O)c(=O)c2cnc(N3CCN(C(=S)Nc4ccccc4)CC3)nc21	inactive
CCn1cc(C(=O)O)c(=O)c2cnc(N3CCN(C(=S)Nc4ccccc4C)CC3)nc21	inactive
N#Cc1c(NC(=O)c2cccc(F)c2)sc2c1CCCC2	inactive
Cc1ccc(C(=O)Nc2sc3c(c2C#N)CCCCC3)o1	inactive
CCn1cc(C(=O)O)c(=O)c2cnc(N3CCN(C(=S)NC4CC5CCC4C5)CC3)nc21 (centres undefined)	inactive
O=C(Nc1ccc(N2CCOCC2)cc1)c1ccc([N+](=O)[O-])o1	inactive
Nc1c(NC(=O)c2ccc([N+](=O)[O-])o2)sc2c1CCCC2	inactive
CCn1cc(C(=O)O)c(=O)c2cnc(N3CCN(C(=O)Nc4ccccc4)CC3)nc21	inactive
CCn1cc(C(=O)O)c(=O)c2cnc(N3CCN(C(=S)Nc4ccccc4Cl)CC3)nc21	inactive
N#Cc1c(NC(=O)c2cnccn2)sc2c1CCCC2	inactive
O=C(NCc1cccnc1)c1ccc([N+](=O)[O-])o1	inactive
C=CCNC(=S)N1CCN(c2ncc3c(=O)c(C(=O)O)cn(CC)c3n2)CC1	inactive
CCn1cc(C(=O)O)c(=O)c2cnc(N3CCN(C(=S)NC)CC3)nc21	inactive
Cc1cccnc1NC(=O)c1ccc([N+](=O)[O-])o1	inactive
CCn1cc(C(=O)O)c(=O)c2cnc(N3CCN(C(=S)NC(=O)c4cccnc4)CC3)nc21	inactive
N#Cc1c(NC(=O)C2CC=CCC2C(=O)O)sc2c1CCC2 (centres undefined)	inactive
CCn1cc(C(=O)O)c(=O)c2cnc(N3CCN(C(=S)Nc4ccc5c(c4)OCO5)CC3)nc21	inactive
CCn1cc(C(=O)O)c(=O)c2cc(F)c(N3CCN(C(=S)Nc4cccc(C(F)(F)F)c4)CC3)cc21	active
NC(=O)c1ccsc1NC(=O)COC(=O)c1ccc([N+](=O)[O-])o1	inactive
O=C(Nc1cccc(NC(=O)c2ccccc2Cl)c1)c1ccc([N+](=O)[O-])o1	inactive
N#Cc1c(NC(=O)c2ccc([N+](=O)[O-])o2)sc2c1CCC2	inactive
N#Cc1c(NC(=O)c2ccccc2C(=O)O)sc2c1CCCC2	inactive
